15 compounds from ChEMBL document CHEMBL2040794, “Synthesis and structure-activity analysis of new phosphonium salts with potent activity against African trypanosomes” (J Med Chem, 2012) can be followed below.

The subject of series [1] is Trypanosoma brucei brucei. Description: Resistance factor, ratio of EC50 for diminazene aceturate-resistant TbAT1 gene-deficient Trypanosoma brucei brucei AT1-KO to EC50 for wild type Trypanosoma brucei brucei Lister 427. In kind it is functional. In a few lines: (§1)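 Resistance factor is the EC50 in the resistant line (TbAT1-KO or B48) divided by the EC50 in wild-type s427. […] Resistant and wild-type EC50s were compared by Student t-test.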

Series [2] deals with Trypanosoma brucei brucei. Description: Antitrypanosomal activity against diminazene-, pentamidine-, and melaminophenyl arsenical-resistant HAPT1-deficient Trypanosoma brucei brucei B48 after 3 days by alamar blue assay. In kind it is functional, organism-based. To be noted: Trypanosoma brucei, B48, 72 h. Summed up:
(§2)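 Bloodstream-form T. b. brucei (wild-type s427; TbAT1-KO, made from s427 by TbAT1 deletion; B48, selected from TbAT1-KO in vitro on pentamidine, lacking functional HAPT1). Cells were exposed to compound for 48 h, then resazurin (Alamar blue) was added for a further 24 h. A single fluorescence reading gave EC50.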
(In general: Alamar Blue is a resazurin reagent that responds to reducing activity.)

Series [3] is described as follows: Cytotoxicity against human HEK cells after 3 days by alamar blue assay. In kind it is cell-based, HEK293. In a few lines: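 Human embryonic kidney cells tested by resazurin (Alamar blue) assay: 48 h with compound, then 24 h more after dye addition, single reading; EC₅₀ derived.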
Series [4] deals with Trypanosoma brucei brucei. The series can be described thus: Antitrypanosomal activity against wild type Trypanosoma brucei brucei Lister 427 after 3 days by alamar blue assay. To be noted: Trypanosoma brucei, Lister 427, 72 h. In kind it is functional, organism-based. Summed up:
as §2

Series [5] can be described thus: Selectivity index, ratio of EC50 for human HEK cells to EC50 for wild type Trypanosoma brucei brucei Lister 427. The format is toxicity, cell-based, HEK293. To be noted: for selectivity ratio: HEK cells, read-out: Ratio EC50. Summed up:
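Ratio of EC₅₀ in HEK cells to EC₅₀ in wild-type T. b. brucei s427, both from resazurin assays.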

In series [6] the test system is L6. The series can be described thus: Cytotoxicity against rat L6 cells after 72 hrs by alamar blue assay. The format is cell-based.
A short description of series [7]: Selectivity index, ratio of EC50 for rat L6 cells to EC50 for Trypanosoma brucei rhodesiense STIB900. The format is toxicity, cell-based. To be noted: for selectivity ratio: L6 cells, read-out: Ratio EC50. In a few lines:
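Ratio of EC₅₀ in L6 cells to EC₅₀ against T. b. rhodesiense STIB900, both from Alamar blue assays.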

The test system of series [8] is Trypanosoma brucei brucei. Description: Resistance factor, ratio of EC50 for diminazene-, pentamidine-, and melaminophenyl arsenical-resistant HAPT1-deficient Trypanosoma brucei brucei B48 to EC50 for wild type Trypanosoma brucei brucei Lister 427. In kind it is functional. Summed up: as §1
Series [9] has as its system Trypanosoma brucei brucei. Description: Antitrypanosomal activity against diminazene aceturate-resistant TbAT1 gene-deficient Trypanosoma brucei brucei AT1-KO after 3 days by alamar blue assay. The format is functional, organism-based. In a few lines: as §2
Series [10] has as its system Trypanosoma brucei rhodesiense. Description: Antitrypanosomal activity against Trypanosoma brucei rhodesiense STIB900 infected in rat L6 cells after 72 hrs by alamar blue assay. The format is functional, organism-based.
The mark [11] stands for this setting: Trypanosoma brucei, AT1-KO, 72 h.
The mark [12] stands for this setting: Trypanosoma brucei, STIB900, 72 h.

What is called EC50 is the concentration that produces a half-maximal response. A high value points to lower potency in that assay.

SMILES strings stand for the structures.

On to `O=C(c1ccc(C[P+](c2ccc(Cl)cc2)(c2ccc(Cl)cc2)c2ccc(Cl)cc2)cc1)c1ccc(C[P+](c2ccc(Cl)cc2)(c2ccc(Cl)cc2)c2ccc(Cl)cc2)cc1.[Br-].[Br-]`, for which the “Ratio EC50” value in [1] is 1.5; in [8] it was 1. In addition, the EC50 in series [2] worked out at 950 nM; in [3] (Homo sapiens, HEK293, 72 h), 63000 nM; in [4], 940 nM; in series [6] (Rattus norvegicus, L6, 72 h), 7200 nM; in [9] (setting [11]) it was 1370 nM; in series [10] (setting [12]) it was 410 nM. Besides, the selectivity ratio in [5] stood at 67; in series [7], 18.
`CCC[P+](Cc1ccc(Cc2ccc(C[P+](CCC)(c3ccccc3)c3ccccc3)cc2)cc1)(c1ccccc1)c1ccccc1.[Br-].[Br-]`: the “Ratio EC50” value in series [1] and in series [8] was 1.1 throughout. The EC50 is 430 nM in [2]; above 300000 nM in series [3] (Homo sapiens, HEK293, 72 h); 373 nM in series [4]; 3270 nM in series [6] (Rattus norvegicus, L6, 72 h); 400 nM in [9] (setting [11]); 799 nM in [10] (setting [12]). In addition, the selectivity ratio in [5] is above 800; in series [7] it was 4.1.
Consider `Cc1ccc([P+](Cc2ccc(S(=O)(=O)c3ccc(C[P+](c4ccc(C)cc4)(c4ccc(C)cc4)c4ccc(C)cc4)cc3)cc2)(c2ccc(C)cc2)c2ccc(C)cc2)cc1.[Br-].[Br-]`, for which the “Ratio EC50” value in series [1] was 1.1; in [8], 1.2. The EC50 was 270 nM in series [2]; above 300000 nM in series [3] (Homo sapiens, HEK293, 72 h); 230 nM in [4]; 22000 nM in [6] (Rattus norvegicus, L6, 72 h); 253 nM in series [9] (setting [11]); 173 nM in series [10] (setting [12]). In addition, the selectivity ratio was above 1300 in [5] and 127 in series [7].
`Cc1ccc([P+](Cc2ccc(C(=O)c3ccc(C[P+](c4ccccc4)(c4ccccc4)c4ccc(C)cc4)cc3)cc2)(c2ccccc2)c2ccccc2)cc1.[Br-].[Br-]`: the “Ratio EC50” value in [1] and in series [8] was 1 in each case. For the same compound, the EC50 in series [2] came out at 183 nM; in series [3] (Homo sapiens, HEK293, 72 h) it was 261000 nM; in [4], 180 nM; in series [6] (Rattus norvegicus, L6, 72 h), 16300 nM; in series [9] (setting [11]), 182 nM; in series [10] (setting [12]) it was 260 nM. Also, the selectivity ratio worked out at 1450 in series [5] and 62 in [7].
Take `Cc1ccc([P+](CCc2ccc(CCc3ccc(CC[P+](c4ccc(C)cc4)(c4ccc(C)cc4)c4ccc(C)cc4)cc3)cc2)(c2ccc(C)cc2)c2ccc(C)cc2)cc1.[Cl-].[Cl-]`: the “Ratio EC50” value in [1] was 0.8; in series [8], 0.7. The EC50 worked out at 89 nM in series [2]; 12800 nM in series [3] (Homo sapiens, HEK293, 72 h); 125 nM in series [4]; 1090 nM in series [6] (Rattus norvegicus, L6, 72 h); 94 nM in series [9] (setting [11]); 27 nM in series [10] (setting [12]). Further, the figures for the selectivity ratio in series [5] and in series [7] were 103 and 40.3, respectively.
In the case of `Cc1ccc([P+](Cc2ccc(C(=O)c3ccc(C[P+](c4ccc(C)cc4)(c4ccc(C)cc4)c4ccc(C)cc4)cc3)cc2)(c2ccc(C)cc2)c2ccc(C)cc2)cc1.[Br-].[Br-]`, the “Ratio EC50” value in series [1] turned out to be 1.6; in [5] (hek293), 1266; in series [7] (l6), 49; in series [8] it was 0.8. For the same compound, the EC50 in series [2] came to 90 nM; in series [3] (hek293) it was 141000 nM; in [4], 110 nM; in series [6] (l6), 10800 nM; in [9], 18 nM; in series [10], 220 nM.
With `CCCC[P+](CCCC)(CCCC)Cc1ccc(C(=O)c2ccc(C[P+](CCCC)(CCCC)CCCC)cc2)cc1.[Br-].[Br-]`, the “Ratio EC50” value in [1] was found to be 2.7; in series [8], 3.4. Moreover, the EC50 is 1630 nM in [2]; above 300000 nM in [3] (Homo sapiens, HEK293, 72 h); 480 nM in [4]; 112000 nM in series [6] (Rattus norvegicus, L6, 72 h); 1320 nM in series [9] (setting [11]); 355 nM in series [10] (setting [12]). Further, the values for the selectivity ratio in series [5] and in series [7] were above 620 and 315, respectively.
Regarding `O=C(c1ccc(C[P+](c2ccccc2)(C2CCCCC2)C2CCCCC2)cc1)c1ccc(C[P+](c2ccccc2)(C2CCCCC2)C2CCCCC2)cc1.[Br-].[Br-]`, the “Ratio EC50” value in series [1] is given as 1.1; in series [8], 1.2. The EC50 in [2] was 290 nM; in series [3] (Homo sapiens, HEK293, 72 h), above 300000 nM; in [4], 240 nM; in series [6] (Rattus norvegicus, L6, 72 h) it was 22900 nM; in [9] (setting [11]), 260 nM; in [10] (setting [12]), 320 nM. Also, the selectivity ratio in series [5] is above 1270; in series [7] it was 72.
For `CC(C)[P+](Cc1ccc(Oc2ccc(C[P+](c3ccccc3)(c3ccccc3)C(C)C)cc2)cc1)(c1ccccc1)c1ccccc1.[Br-].[Br-]`, the “Ratio EC50” value in [1] and in [8] was 1 in each case. In addition, the EC50 is 330 nM in series [2]; above 300000 nM in series [3] (Homo sapiens, HEK293, 72 h); 330 nM in series [4]; 5000 nM in [6] (Rattus norvegicus, L6, 72 h); 330 nM in [9] (setting [11]); 585 nM in series [10] (setting [12]). Also, the selectivity ratio in [5] was above 900; in series [7], 8.6.
With `COc1ccccc1[P+](Cc1ccc(Cc2ccc(C[P+](c3ccccc3OC)(c3ccccc3OC)c3ccccc3OC)cc2)cc1)(c1ccccc1OC)c1ccccc1OC.[Br-].[Br-]`, the results for the “Ratio EC50” value in series [1] and in [8] were 0.9 and 0.8, respectively. The EC50 in [2] stood at 66 nM; in [3] (Homo sapiens, HEK293, 72 h), 204000 nM; in [4], 80 nM; in series [6] (Rattus norvegicus, L6, 72 h) it was 1080 nM; in [9] (setting [11]), 74 nM; in series [10] (setting [12]), 209 nM. The selectivity ratio was found to be 2560 in series [5] and 5 in series [7].
On to `O=C(c1ccc(C[P+](c2ccc(F)cc2)(c2ccc(F)cc2)c2ccc(F)cc2)cc1)c1ccc(C[P+](c2ccc(F)cc2)(c2ccc(F)cc2)c2ccc(F)cc2)cc1.[Br-].[Br-]`, for which the “Ratio EC50” value in [1] turned out to be 2.5; in [8], 1.5. For the same compound, the concentration giving a half-maximal response (EC50) in series [2] was 1240 nM; in [3] (Homo sapiens, HEK293, 72 h), above 300000 nM; in series [4] it was 850 nM; in [6] (Rattus norvegicus, L6, 72 h), 77400 nM; in series [9] (setting [11]) it was 2100 nM; in series [10] (setting [12]) it was 450 nM. The selectivity ratio was above 350 in series [5] and 172 in series [7].
For `[Br-].[Br-].c1ccc2c([P+](Cc3ccc(Oc4ccc(C[P+](c5cccc6ccccc56)(c5cccc6ccccc56)c5cccc6ccccc56)cc4)cc3)(c3cccc4ccccc34)c3cccc4ccccc34)cccc2c1`, the “Ratio EC50” value in [1] is reported as 0.9; in [8], 0.8. Further, the EC50 in series [2] is 128 nM; in [3] (Homo sapiens, HEK293, 72 h), 114000 nM; in series [4] it was 160 nM; in [6] (Rattus norvegicus, L6, 72 h), 3450 nM; in series [9] (setting [11]), 140 nM; in [10] (setting [12]) it was 384 nM. Moreover, the selectivity ratio in series [5] is 722; in series [7], 9.
As for `Cc1cccc([P+](Cc2ccc(C(=O)c3ccccc3)cc2)(c2cccc(C)c2)c2cccc(C)c2)c1.[Br-]`, the “Ratio EC50” value is reported as 0.8 in series [1] and 0.7 in series [8]. Also, the EC50 came to 110 nM in [2]; 48200 nM in series [3] (Homo sapiens, HEK293, 72 h); 170 nM in series [4]; 2610 nM in series [6] (Rattus norvegicus, L6, 72 h); 150 nM in series [9] (setting [11]); 274 nM in series [10] (setting [12]). For the same compound, the selectivity ratio came to 281 in series [5] and 9.5 in series [7].
Regarding `Cc1cccc([P+](Cc2ccc(Cc3ccc(C[P+](c4cccc(C)c4)(c4cccc(C)c4)c4cccc(C)c4)cc3)cc2)(c2cccc(C)c2)c2cccc(C)c2)c1.[Br-].[Br-]`, the results for the “Ratio EC50” value in series [1] and in series [8] were 1 and 0.9, respectively. In addition, the EC50 was found to be 130 nM in [2]; 72600 nM in series [3] (Homo sapiens, HEK293, 72 h); 140 nM in series [4]; 939 nM in series [6] (Rattus norvegicus, L6, 72 h); 140 nM in [9] (setting [11]); 231 nM in series [10] (setting [12]). Besides, the results for the selectivity ratio in series [5] and in series [7] were 524 and 4, respectively.
`Cc1ccccc1[P+](Cc1ccc(C(=O)c2ccc(C[P+](c3ccccc3)(c3ccccc3)c3ccccc3C)cc2)cc1)(c1ccccc1)c1ccccc1.[Br-].[Br-]`: the figures for the “Ratio EC50” value in series [1] and in series [8] were 1.2 and 1.1, respectively. Moreover, the EC50 came to 220 nM in series [2]; 214000 nM in series [3] (Homo sapiens, HEK293, 72 h); 200 nM in series [4]; 14000 nM in series [6] (Rattus norvegicus, L6, 72 h); 240 nM in series [9] (setting [11]); 160 nM in series [10] (setting [12]). Further, the results for the selectivity ratio in series [5] and in series [7] were 1100 and 88, respectively.
